The conditions of data set [1]: in vivo; ref Obach et al., 2006; Shaffer et al., 2009; cited from earlier work.
For data set [2], the target named is T1, human α3β4 nAChRs (Homo sapiens, UniProt P30926+P32297). To be noted: ref Rollema et al., 2007; cited from earlier work.
The test system of data set [3] is rats consuming ethanol. The following applies: 1 and 2 mg/kg; ref Steensland et al., 2007; cited from earlier work.
For data set [4], the system named is humans. The following applies: cited from earlier work.
Data set [5] is described as follows: Rat pharmacokinetics, unbound brain concentrations. The data set is classed as in vivo, Sprague-Dawley rats. The gist of the method:
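Sprague-Dawley rats were dosed s.c. at 1, 5 or 10 mg/kg. Unbound brain concentration (Cb,u) was estimated over time using an LC-MS/MS assay combined with tissue binding, with values in nM and n = 2 per time point.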

The subject of data set [6] is Wistar rats consuming 20% ethanol. In words: Intermittent access 20% ethanol two-bottle-choice drinking paradigm. The class given is in vivo. In a few lines:
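Individually housed rats on a reversed 12-h light cycle had intermittent access to 20% (v/v) ethanol versus water in a two-bottle choice. Once baseline drinking was stable, test compound or saline was given s.c. 30 min before bottles were presented. Injections were 7 days apart in a Latin square, each rat serving as its own control. Intake (g/kg) and preference were measured at 30 min, 6 h and 24 h. Analysis was repeated-measures ANOVA with Newman–Keuls.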

For data set [7] the following is noted: oral administration, ref Shaffer et al., 2009, cited from earlier work.
Data set [8] concerns rats self-administering 10% ethanol. Briefly: Repeated. The class given is in vivo. In a few lines: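 Rats trained on FR3 10% ethanol self-administration reached stable baseline and were randomised to drug or saline. Test compound (10 mg/kg s.c.) or saline was given 30 min before each session on 5 consecutive days, with lever presses recorded daily. Post-treatment baseline was taken 24 h after the last dose. The day after a cage change (day 3) was excluded. Analysis was two-way ANOVA with Newman–Keuls (n = 6–7).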

Data set [9] deals with Wistar rats self-administering 10% ethanol. Briefly: Operant self-administration of 10% ethanol. The data set is classed as in vivo. To be noted: 10 mg/kg s.c., 30 minutes before session. In a few lines: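 Wistar rats were trained on FR3 (0.1 ml reward), 30 min daily sessions Mon–Fri, to press for 10% (v/v) ethanol. Test compound or saline was given s.c. either 30 min or 2 h before the session, depending on compound. Injections were 7 days apart in a Latin square, with the normal schedule between them. Active lever presses were analysed by repeated-measures ANOVA with Newman–Keuls (n = 8–13).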

The target in data set [10] is T1, human α3β4 nAChRs. The class given is cell-based. The gist of the method:
(§1)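 HEK293 lines stably transfected with human α3β4 or α4β2 nAChRs. Cells were loaded in growth medium with Calcium Green-1 (2 µM final) mixed 1:1 with 20% pluronic F-127, then read on FLIPR (ex 488, em 516 nm). Agonism was a single compound addition compared with 100 µM ACh. Inhibition used 2 min pretreatment then 30 µM ACh, with ΔF taken relative to vehicle-pretreated wells. Runs were in quadruplicate, with EC50/IC50 from concentration curves.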

Data set [11] addresses human α4β2 nAChRs (Homo sapiens, UniProt P17787+P43681). The data set is classed as cell-based. The gist of the method: as §1
The target of data set [12] is α6/4β4 nAChRs (Homo sapiens, UniProt P30926+P43681+Q15825). Briefly: Binding affinity for α6/4β4 nAChRs. To be noted: ratio of binding affinities.
Sequence of α6/4β4 nAChRs (Q15825 26-239): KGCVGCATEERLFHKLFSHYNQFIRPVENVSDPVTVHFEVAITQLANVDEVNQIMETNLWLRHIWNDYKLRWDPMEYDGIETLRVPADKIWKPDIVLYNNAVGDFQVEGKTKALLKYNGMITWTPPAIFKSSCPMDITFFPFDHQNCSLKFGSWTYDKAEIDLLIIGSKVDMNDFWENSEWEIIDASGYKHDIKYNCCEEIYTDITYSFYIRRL
Sequence of α6/4β4 nAChRs (P43681 241-627): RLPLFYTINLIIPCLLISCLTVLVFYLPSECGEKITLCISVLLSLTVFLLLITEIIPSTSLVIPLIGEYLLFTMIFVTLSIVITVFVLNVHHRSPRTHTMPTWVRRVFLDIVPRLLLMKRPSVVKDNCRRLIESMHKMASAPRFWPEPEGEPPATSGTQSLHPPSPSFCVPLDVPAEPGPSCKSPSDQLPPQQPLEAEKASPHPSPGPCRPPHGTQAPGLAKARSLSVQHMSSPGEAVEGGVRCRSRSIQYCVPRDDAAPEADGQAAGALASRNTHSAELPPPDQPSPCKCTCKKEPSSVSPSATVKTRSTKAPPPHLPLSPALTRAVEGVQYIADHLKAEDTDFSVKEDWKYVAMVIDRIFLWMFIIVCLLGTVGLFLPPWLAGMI
Sequence of α6/4β4 nAChRs (P30926 22-498): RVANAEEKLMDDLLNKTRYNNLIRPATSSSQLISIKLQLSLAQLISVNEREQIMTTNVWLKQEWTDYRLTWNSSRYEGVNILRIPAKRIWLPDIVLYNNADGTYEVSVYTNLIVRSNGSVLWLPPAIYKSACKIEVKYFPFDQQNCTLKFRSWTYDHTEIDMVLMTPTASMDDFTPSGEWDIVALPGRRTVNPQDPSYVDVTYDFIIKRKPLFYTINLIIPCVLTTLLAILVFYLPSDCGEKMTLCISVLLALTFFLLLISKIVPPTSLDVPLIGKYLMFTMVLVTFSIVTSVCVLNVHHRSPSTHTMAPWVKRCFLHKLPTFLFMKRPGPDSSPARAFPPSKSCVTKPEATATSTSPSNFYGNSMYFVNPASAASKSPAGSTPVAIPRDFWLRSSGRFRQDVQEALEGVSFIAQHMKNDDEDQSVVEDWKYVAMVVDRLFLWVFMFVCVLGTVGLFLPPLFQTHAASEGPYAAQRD
Data set [13] deals with α4β2 nAChRs. The following applies: ref Glick et al., 2000; cited from earlier work.
[14] abbreviates: clinically tested as a smoking cessation aid, ref Pfizer, data on file.
Setting [15] is: male, Sprague-Dawley, rat, brain (unbound), subcutaneous, 10 mg/kg.

Molecules are shown by their SMILES. “Also recorded” adds a separate entry of the source. Like-named read-outs stand apart in the source and are kept apart here.

T1 sequence (P32297 32-505): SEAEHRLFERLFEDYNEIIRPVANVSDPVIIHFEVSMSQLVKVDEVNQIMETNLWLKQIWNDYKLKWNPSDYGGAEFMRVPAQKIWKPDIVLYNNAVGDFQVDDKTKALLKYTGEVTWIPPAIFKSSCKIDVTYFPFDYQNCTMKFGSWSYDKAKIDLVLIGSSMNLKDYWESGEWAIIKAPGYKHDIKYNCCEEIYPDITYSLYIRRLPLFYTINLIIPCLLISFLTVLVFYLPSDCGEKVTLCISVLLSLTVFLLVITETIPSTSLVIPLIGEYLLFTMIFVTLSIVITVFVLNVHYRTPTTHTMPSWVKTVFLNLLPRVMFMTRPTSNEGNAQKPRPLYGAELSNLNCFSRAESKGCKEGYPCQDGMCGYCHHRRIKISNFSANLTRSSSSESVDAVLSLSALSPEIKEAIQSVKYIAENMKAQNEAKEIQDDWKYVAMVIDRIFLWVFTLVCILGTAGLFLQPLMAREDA
T1 sequence (P30926 22-498): as the sequence (P30926 22-498) above
Sequence of human α4β2 nAChRs (P43681 29-627 limits assumed): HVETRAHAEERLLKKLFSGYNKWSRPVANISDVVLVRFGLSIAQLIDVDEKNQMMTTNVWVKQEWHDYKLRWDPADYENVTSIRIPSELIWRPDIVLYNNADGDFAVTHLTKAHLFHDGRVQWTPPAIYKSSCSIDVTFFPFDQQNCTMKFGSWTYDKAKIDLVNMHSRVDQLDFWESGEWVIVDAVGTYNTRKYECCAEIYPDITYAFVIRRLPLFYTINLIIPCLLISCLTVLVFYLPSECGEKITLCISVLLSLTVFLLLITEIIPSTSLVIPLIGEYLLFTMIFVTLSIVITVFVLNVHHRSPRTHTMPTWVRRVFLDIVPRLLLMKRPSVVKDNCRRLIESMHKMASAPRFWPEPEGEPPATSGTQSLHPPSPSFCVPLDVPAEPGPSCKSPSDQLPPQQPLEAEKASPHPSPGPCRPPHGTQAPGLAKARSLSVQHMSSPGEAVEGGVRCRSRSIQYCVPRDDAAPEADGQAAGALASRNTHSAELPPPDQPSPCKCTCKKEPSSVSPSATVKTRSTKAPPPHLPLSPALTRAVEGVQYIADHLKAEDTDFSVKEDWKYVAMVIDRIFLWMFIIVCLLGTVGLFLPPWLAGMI
Sequence of human α4β2 nAChRs (P17787 26-502): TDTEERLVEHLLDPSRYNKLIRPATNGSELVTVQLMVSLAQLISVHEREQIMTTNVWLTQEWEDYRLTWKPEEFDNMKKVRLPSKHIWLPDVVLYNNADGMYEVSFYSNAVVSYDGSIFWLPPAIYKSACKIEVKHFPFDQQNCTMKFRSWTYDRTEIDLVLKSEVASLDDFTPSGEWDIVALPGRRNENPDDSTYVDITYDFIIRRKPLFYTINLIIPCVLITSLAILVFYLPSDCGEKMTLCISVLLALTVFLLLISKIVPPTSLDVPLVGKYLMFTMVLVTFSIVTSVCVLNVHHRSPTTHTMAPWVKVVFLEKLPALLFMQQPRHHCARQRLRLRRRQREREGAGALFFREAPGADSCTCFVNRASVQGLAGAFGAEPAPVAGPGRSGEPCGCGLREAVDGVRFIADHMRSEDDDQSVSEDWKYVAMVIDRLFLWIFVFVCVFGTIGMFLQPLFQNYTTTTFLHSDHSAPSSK

For `c1cnc2cc3c(cc2n1)[C@@H]1CNC[C@H]3C1` [Varenicline], the active metabolites result in data set [1] is given as “not formed in vivo”. Further, the “Activation Efficacy (% vs ACh)” value in data set [2] is given as 93.5 ± 1.4 (5) % vs ACh. Moreover, the ethanol intake entry in [3] is recorded as “significantly reduce ethanol intake”.
As a reminder, the EC50 is the concentration needed to bring the measured effect to its halfway point. A low value points to a more potent agent. By IC50 is commonly meant the concentration that gives 50% inhibition. Low readings indicate higher potency, high ones lower potency. For the compound `FC(F)(F)c1ccc2c(c1)[C@@H]1CNC[C@H]2C1` [CP-601932, (1S,5R)-2,3,4,5-tetrahydro-7-(trifluoromethyl)-1,5-methano-1H-3-benzazepine], the “side effects indicative of ganglion blocking effects” value in data set [4] (clinical trial as potential smoking cessation aid) was “did not show side effects indicative of ganglion blocking effects”. Besides, the abstinence rate result in [4] (setting [14]) is given as “moderate two-fold increase in abstinence rate that was not statistically significant”. In addition, the “tolerability / safety in humans” value in [4] (setting [14]) was “safe in humans; also recorded: generally well tolerated”. The “maximal unbound brain concentration Cb,u” value in data set [5] (10 mg/kg s.c., at 30 minutes) stood at 710 nM. In data set [5] (setting [15]), this compound gave a concentration at 5 h of 530 nM. This compound also gave a concentration at 24 h in data set [5] (setting [15]) of 85 nM. Moreover, the “ethanol consumption vs vehicle” value was “significantly decreased high voluntary ethanol consumption” in data set [6] (5 mg/kg s.c., at 30 minutes); “decreased ethanol consumption” in [6] (10 mg/kg s.c., 6 h and 24 h time points); “significantly decreased high voluntary ethanol consumption” in [6] (10 mg/kg s.c., at 30 minutes). In addition, the “preference for ethanol over water vs vehicle” value in data set [6] (highest dose (10 mg/kg s.c.), all time points) was “decreased the preference for ethanol over water”. The brain penetration result in data set [7] (rats) was “extensive brain penetration”. In data set [7], the absorption entry is “well absorbed”. For the same compound, in [7], the half-life entry is “long half-life”. Moreover, the “rebound in active lever presses after end of chronic treatment” value in data set [8] (10 mg/kg s.c. for 5 days, compared to baseline) was “no rebound increase in active lever presses”. Besides, the “active lever presses for 10% ethanol vs vehicle” value in data set [8] (10 mg/kg s.c. once per day for 5 consecutive days, 30 minutes before session) is given as “decreased active lever presses”; in data set [9] it was “significantly decreased the number of presses on the active lever”. The active metabolites result in [1] is given as “not formed in vivo”. Further, the EC50 in [10] (Activation EC50, α3β4, vs 100 μM ACh) was 2920 ± 320 nM; in data set [11], more than 30 µM. For the same compound, the IC50 is 100 to 300 nM in [10] (IC50 for inhibition of α3β4 nAChRs, range given in text for both compounds); 257 ± 41 nM in [10] (Inhibition IC50, α3β4, 2 min pre-application, 30 μM ACh challenge); 114 ± 29 nM in data set [11]. For the same compound, the “Activation of α4β2 nAChRs (Ca2+ fluorescence)” value in data set [11] (α4β2) is recorded as “no measurable change in Ca2+-fluoresence”. In addition, the “fold higher affinity for α3β4 than for α6/4β4 nAChRs” value in data set [12] is recorded as “at least 10 fold”.
For the compound `COCC[C@H]1CC2CN3CCc4c([nH]c5ccccc45)[C@](C(=O)OC)(C2)[C@H]13` [18-MC, 18-methoxycoronaridine], the “effect at α4β2 nAChRs” value in data set [13] is “no effect”.

Values taken from article PMC3055681 (Neuropsychopharmacology : official publication of the …, 2010).
